In brackets after ≈: the same amount, converted by molar mass. Activity calls are given as the source filed them. The rule behind the calls is not given here.
What was measured:
[1] = system: Bacillus cereus; test: Antibacterial activity against Bacillus cereus ATCC 10702 by doubling dilution method; assay type: functional
Summary of the method: (§1)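 Doubling (twofold) broth dilution of pure compounds, modified from an earlier published procedure. Gram-positive strains: B. cereus ATCC 10702, S. epidermidis ATCC 12228, M. luteus ATCC 9341. Read-out is MIC in μg/mL. Chloramphenicol served as positive control.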

[2] = system: Staphylococcus epidermidis; test: Antibacterial activity against Staphylococcus epidermidis ATCC 12228 by doubling dilution method; assay type: functional; summary of the method: as §1
[3] = system: KB; test: Cytotoxicity against human KB cells; assay type: functional, cell-based
Summary of the method: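 KB cells (ATCC CCL 17, human nasopharyngeal carcinoma), run by the method of earlier published work. Each test done at least in triplicate. Value given as IC50 in μg/mL. Podophyllotoxin served as positive control.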

[4] = system: Micrococcus luteus; test: Antibacterial activity against Micrococcus luteus ATCC 9341 by doubling dilution method; assay type: functional; summary of the method: as §1
[5] = Bacillus cereus, ATCC 10702, read-out: MIC
[6] = Staphylococcus epidermidis, ATCC 12228, read-out: MIC
[7] = Homo sapiens, KB, read-out: IC50

SMILES | MIC [1, 5] [µg/mL] | MIC [2, 6] [µg/mL] | Activity [2] | IC50 [3, 7] [µg/mL] | other results
CCC(=O)C1=C(O)C2=C(OC(C)(C)C=C2)C(C)(CC=C(C)C)C1=O (stereo in doubt; 6) [HYPERGUINONE A] |  |  |  |  | MIC [1]: 32 µg/mL (≈ 96.8 µM); MIC [2]: 32 µg/mL (≈ 96.8 µM)
CC(C)=CCC1(C)C(=O)C(C(=O)C(C)C)=C(O)C2=C1OC(C)(C)C=C2 (stereo in doubt; 7) |  |  | inactive |  | 
CC(C)=CCC1(C)C(=O)C(C(=O)C(C)C)=C(O)C2=C1OC(C)(C)C=C2 (stereo in doubt; 7) [HYPERGUINONE B] |  |  |  |  | IC50 ([3]; kb): 13 µg/mL (≈ 37.7 µM); MIC [1]: 32 µg/mL (≈ 92.9 µM)
CC(C)=CCC1(C)C(=O)C(C(=O)C(C)C)=C(O)C2=C1OC(C)(C)C=C2 (stereo in doubt; 7a) |  |  | inactive |  | 
CC(C)=CC[C@@H]1C[C@@]2(C)C(=O)[C@](CC=C(C)C)(C(=O)C(C(=O)C(C)C)=C2O)C1(C)C (stereo in doubt; 8) | 8 (≈ 19.3 µM) | 8 (≈ 19.3 µM) |  |  | IC50 ([3]; kb): 3.2 µg/mL (≈ 7.72 µM); MIC [4]: 16 µg/mL (≈ 38.6 µM)
O=C(N[C@H](CO)[C@H](O)c1ccc([N+](=O)[O-])cc1)C(Cl)Cl [CHLORAMPHENICOL] | 2 (≈ 6.19 µM) | 4 (≈ 12.4 µM) |  |  | MIC [4]: 2 µg/mL (≈ 6.19 µM)
CCC(C)C(=O)[C@]12C(=O)C3=C(OC(C)(C)C=C3)[C@](C)(C[C@@H](CC=C(C)C)C1(C)C)C2=O (stereo partly specified) [PAPUAFORIN C] | 64 (≈ 150 µM) |  | inactive | 4.9 (≈ 11.5 µM) | MIC [4]: 32 µg/mL (≈ 75 µM)
CCC(C)C(=O)[C@]12C(=O)C3=C(OC(C)(C)C=C3)[C@](C)(C[C@@H](CC=C(C)C)[C@]1(C)CCC=C(C)C)C2=O (stereo partly specified) [PAPUAFORIN D] | 128 (≈ 259 µM) |  | inactive | 6.6 (≈ 13.3 µM) | 
CC(C)=CCC[C@@]1(C)[C@H](CC=C(C)C)C[C@]2(C)C(=O)[C@@]1(C(=O)C(C)C)C(=O)C1=C2OC(C)(C)C=C1 [PAPUAFORIN E] | 64 (≈ 133 µM) | 32 (≈ 66.6 µM) |  | 5.6 (≈ 11.6 µM) | 
COc1cc([C@@H]2c3cc4c(cc3[C@H](O)[C@H]3COC(=O)[C@H]23)OCO4)cc(OC)c1OC [PODOFILOX] |  |  |  | 0.006 (≈ 0.0145 µM) | 

Now from value to molecule, other results behind:

MIC [1, 5] [µg/mL] | MIC [2, 6] [µg/mL] | SMILES | Activity [2] | IC50 [3, 7] [µg/mL] | other results
32 (≈ 96.8 µM) | 32 (≈ 96.8 µM) | CCC(=O)C1=C(O)C2=C(OC(C)(C)C=C2)C(C)(CC=C(C)C)C1=O (stereo in doubt; 6a) [HYPERGUINONE A] |  |  | 
32 (≈ 92.9 µM) |  | CC(C)=CCC1(C)C(=O)C(C(=O)C(C)C)=C(O)C2=C1OC(C)(C)C=C2 (stereo in doubt; 7a) [HYPERGUINONE B] |  | 13 (≈ 37.7 µM) | 
64 (≈ 155 µM) |  | CC(C)=CC[C@@H]1C[C@]2(C)C(=O)[C@@](C(=O)C(C)C)(C(=O)C3=C2OC(C)(C)C=C3)C1(C)C [PAPUAFORIN A] | inactive | 7.5 (≈ 18.2 µM) | 

From ChEMBL document CHEMBL1150854, “New prenylated bi- and tricyclic phloroglucinol derivatives from Hypericum papuanum” (J Nat Prod, 2001)
